Data taken from ChEMBL document CHEMBL4513216, “Probing the Open Global Health Chemical Diversity Library for Multistage-Active Starting Points for Next-Generation Antimalarials” (ACS Infect Dis, 2020).

assay: Toxicity liver stage against HepG2, at 10uM; assay type: cell-based; design: test concentration 10 uM, cell line HepG2-A16-CD81EGFP; details: human, HepG2-A16-CD81EGFP cells; read-out: INHIBITION
Procedure, shortened: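 Uninfected HepG2-A16-CD81EGFP cells, 3 × 10^3 per well, 1536-well, plated on prespotted compound at 10 μM final, parasite-free screening media added to match infected plates; puromycin 10 μM positive, DMSO 0.5% negative; run in parallel with 48 h PbLuc assay at 37 °C, 5% CO2; viability by CellTiter-Glo luminescence, normalized to controls.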

Compared with `Cc1ccc2c(c1)Oc1ncccc1C(=O)N2`, `CC(Nc1ncnc2c1NC(=O)CN2)c1ccc2c(c1)OCO2` (stereo not drawn) is higher in cytotoxicity at 10 µM: 5.15% for the first, 8.19% for the second.

Compared with `CN1C[C@@H](NC(=O)c2ccccc2)C[C@H]1c1nc(-c2cnccn2)no1`, `CCc1nc2n(n1)CC(NCc1nc(-c3cccnc3)no1)CC2` (stereo not drawn) is lower in cytotoxicity at 10 µM: 9.68% for the first, -8.66% for the second.

Compared with `O=C(NCCc1c[nH]c2ccccc12)C1(n2cnnn2)CCCCC1`, `c1ccc(-c2cccc(-c3ccn(CCN4CCCCC4)n3)c2)nc1` is lower in cytotoxicity at 10 µM: -0.321% for the first, -4.73% for the second.

First: COc1ccc(OC)c(S(=O)(=O)NCC2(OC)CCSC2)c1 (stereo not drawn)
Second: COc1ccc(C(C)(C)C)cc1CN1CCn2c(CO)nnc2C1
The cytotoxicity at 10 µM of the first is lower: -12.8% for the first, 10.4% for the second.

Going from `C1CN(CC2CCOCC2)Cc2c(CN3CCOCC3)nnn2C1` to `Cn1nc(C(=O)N2CCOCC2)c2c1CN(CC1CC1)C2`, the cytotoxicity at 10 µM rises from -143% to -90.1%.

Compared with `NC1CCN(c2nccn3c(=O)[nH]nc23)CC1`, `Cc1nccn1CCC1CCN(c2ncccn2)CC1` is lower in cytotoxicity at 10 µM: 3.65% for the first, -3% for the second.

First: O=C(CCn1cc(Cl)cn1)Nc1ncccn1
Second: Cc1ccc(CNC(=O)c2nc3c(n2C)CCN(c2ncccn2)C3)o1
The cytotoxicity at 10 µM of the first is higher: -5.32% for the first, -119% for the second.

Compared with `Cc1c2ncn(CC(=O)NC(C)C)c(=O)c2nn1C`, `Cc1cc(=O)n(CC(=O)NCCC(C)C)c(-c2cccc(Cl)c2)n1` is higher in cytotoxicity at 10 µM: -5.26% for the first, -2.32% for the second.

First: O=C(NCc1ccco1)c1[nH]nc2c1CS(=O)(=O)CC2
Second: O=C(N[C@@H]1c2ccccc2C[C@@H]1O)C1CCN(Cc2ccco2)CC1
The cytotoxicity at 10 µM of the first is higher: 14.8% for the first, -0.647% for the second.

Going from `Cc1cc(C)nc(NC(=O)C(C)Oc2ccc3c(c2)OCO3)n1` (stereo not drawn) to `Cc1cc(C(=O)Nc2ccnc(OC3CCOC3)c2)c(C)o1` (stereo not drawn), the cytotoxicity at 10 µM rises from -9.9% to 6.66%.

Compared with `CC(=O)N1CCC(C(=O)N2CCC2c2nc(-c3ccc(C)s3)no2)CC1` (stereo not drawn), `CC(C)c1nccn1C1CCCN(C(=O)c2cc(C3CC3)on2)C1` (stereo not drawn) is lower in cytotoxicity at 10 µM: 3.15% for the first, -7.37% for the second.

Compared with `O=C(c1cncs1)N1CCC(c2cnccn2)CC1`, `CC(C)c1n[nH]c(C2CN(C(=O)c3cnccn3)CCO2)n1` (stereo not drawn) is higher in cytotoxicity at 10 µM: -23.2% for the first, 2.16% for the second.

First: O=C(O)c1ccccc1-c1ccc(CN2CCCC(O)C2)cc1 (stereo not drawn)
Second: Cc1ncsc1CNC(=O)N1CCN(Cc2ccccc2)C[C@H]1C
The cytotoxicity at 10 µM of the first is higher: -9.16% for the first, -125% for the second.

First: CC(C)C(=O)N1CCCC(c2ncncc2-c2ccncc2)C1 (stereo not drawn)
Second: CC(C)C(=O)N1CCN(Cc2cc(-c3ccncc3)nn2C)CC1
The cytotoxicity at 10 µM of the first is lower: -6.62% for the first, 0.59% for the second.

First: CS(=O)(=O)N1CC2(CCN(CC3CCCCC3)C2)Cc2ccccc21 (stereo not drawn)
Second: CCC(CN1CCCCC1)NC(=O)C1(c2ccc(F)cc2)CC1 (stereo not drawn)
The cytotoxicity at 10 µM of the first is higher: 23.3% for the first, 1.69% for the second.

Compared with `CN1CCC(O)(CNCc2ccc(F)c(C(F)(F)F)c2)CC1`, `Cc1ccc(C(=O)NCC2(O)CCOCC2)cc1F` is higher in cytotoxicity at 10 µM: 3.08% for the first, 6.79% for the second.

First: COc1ccccc1C(N)CC(C)C (stereo not drawn)
Second: CC(C)C(=O)NCCNC(=O)CCOc1cccc(F)c1
The cytotoxicity at 10 µM of the first is higher: 6% for the first, -2.98% for the second.

First: CN(C)CCCNC(=O)c1ccnc(OCc2ccccc2)c1
Second: CCOc1cccc(CNC(=O)NCC(O)c2cccc(F)c2)c1 (stereo not drawn)
The cytotoxicity at 10 µM of the first is lower: -11.5% for the first, -2.92% for the second.

First: CCOCC(O)CN1CCN(C(=O)c2ccncc2)CC1 (stereo not drawn)
Second: COCc1cc(N2CCN(Cc3ccncc3)CC2)n2nccc2n1
The cytotoxicity at 10 µM of the first is higher: 10% for the first, -6.32% for the second.

Compared with `CCCn1nc(C(=O)N(C)Cc2cnn(C)c2)ccc1=O`, `CNS(=O)(=O)c1ccc(C(=O)N2CCCC2c2cnn(C)c2)o1` (stereo not drawn) is higher in cytotoxicity at 10 µM: -143% for the first, -8.28% for the second.

Compared with `Cc1ncsc1CNc1cccc(OCCN2CCCC2)c1`, `O=C(CN1CCCC1Cn1cccn1)NCCOc1cccc(F)c1` (stereo not drawn) is lower in cytotoxicity at 10 µM: -3.35% for the first, -3.54% for the second.

Going from `O=C(NCCSCc1ccc(Br)s1)C1CCCN(c2cnccn2)C1` (stereo not drawn) to `Cc1nc(C)n(CC2CCCCN2CC(=O)Nc2cccnc2)n1` (stereo not drawn), the cytotoxicity at 10 µM falls from 5.34% to -12.4%.

First: CC(C)(O)CSCCNC(=O)c1cc(F)ccc1F
Second: COC(=O)C(c1cc(F)ccc1F)N(C)C(=O)c1cnccn1 (stereo not drawn)
The cytotoxicity at 10 µM of the first is lower: -4.11% for the first, 6.43% for the second.

Going from `Cc1cc(OCc2cccc(F)c2)ccc1NC(=O)C(C)NC(N)=O` (stereo not drawn) to `Cc1noc([C@@H](C)NCc2cccc(Cl)c2)c1C(=O)O`, the cytotoxicity at 10 µM rises from -1.47% to -0.802%.

Going from `CC(C)n1cnnc1C1CCCN(S(=O)(=O)CCCC#N)C1` (stereo not drawn) to `CC(C)CN1CCN(S(=O)(=O)c2cn(C)cn2)Cc2cccnc21`, the cytotoxicity at 10 µM falls from -3.46% to -144%.

Compared with `CC(C)(CCS(C)(=O)=O)CNc1ccc2ccc(F)cc2n1`, `CC(c1ccc(Cl)cc1)N1CCN(CCS(C)(=O)=O)CC1` (stereo not drawn) is lower in cytotoxicity at 10 µM: -6.01% for the first, -20.3% for the second.

First: Cc1csc(NC(=O)CN(C)CC2CCCN2c2cccnn2)n1 (stereo not drawn)
Second: COCc1noc(-c2ccc(N3CCCCC3COC)nc2)n1 (stereo not drawn)
The cytotoxicity at 10 µM of the first is lower: -5.82% for the first, 1.69% for the second.

First: CCc1cnc(CN(C(C)=O)C2CCN(CCS(C)(=O)=O)C2)o1 (stereo not drawn)
Second: CCC[C@H]1CN(c2nccc(NCC)n2)C[C@@H]1NS(=O)(=O)N(C)C
The cytotoxicity at 10 µM of the first is higher: -17.8% for the first, -144% for the second.

First: COCC(=O)N1CCc2nc(NC(C)C)nc(NC(C)C)c2CC1
Second: CNC(=O)c1cc2c(nc1NCC(C)C)CCN(C)CC2
The cytotoxicity at 10 µM of the first is higher: -104% for the first, -153% for the second.

First: COCC1CN(C(=O)c2ccnnc2)Cc2c1cnn2C (stereo not drawn)
Second: CN(Cc1ccccn1)C(=O)c1nn(C)c2c1CCN(CC1CC1)C2
The cytotoxicity at 10 µM of the first is lower: -3.09% for the first, -1.68% for the second.

First: CC(C)(C)c1oc(C(N)=O)cc1CN1CCCCC1CN1CCOCC1 (stereo not drawn)
Second: Cc1cc(C)c(C(=O)N2CCC3(CCCN(CC(C)(C)C)C3)C2)[nH]1 (stereo not drawn)
The cytotoxicity at 10 µM of the first is lower: -11.2% for the first, -3.73% for the second.

Going from `Cc1csc2ncnc(N3CCCC(Cn4cc(C(C)(C)O)nn4)C3)c12` (stereo not drawn) to `CCOc1cc(C(=O)N2CCCC(c3nc(C)c(C)s3)C2)ccn1` (stereo not drawn), the cytotoxicity at 10 µM falls from 2.74% to -3.92%.

First: COCCN1CCC(CN(C)c2nc3c(s2)c(C)nn3C)C1 (stereo not drawn)
Second: Cc1nn(C)c(C)c1C1CCCN1C(=O)CCCn1cccn1 (stereo not drawn)
The cytotoxicity at 10 µM of the first is lower: -4.36% for the first, -0.685% for the second.

Going from `CC(C)CN1CCc2[nH]cnc2C12CCN(C(=O)c1cc[nH]n1)CC2` to `CCc1nc(C(=O)N2CCCC2)nn1-c1c(Cl)cccc1Cl`, the cytotoxicity at 10 µM falls from 0.363% to -2.04%.

First: O=C(O)C1(Oc2ccccc2)CCN(c2ccncc2)CC1
Second: O=C1COC2(CCN(Cc3cccnc3)CC2)CN1c1ccccc1
The cytotoxicity at 10 µM of the first is higher: -3.99% for the first, -113% for the second.

Going from `Cc1nn(CCNC(C)Cn2cncn2)c(C)c1Cl` (stereo not drawn) to `c1ccc(CN2CCn3c(Cn4cncn4)cnc3C2)nc1`, the cytotoxicity at 10 µM falls from 13.4% to -70.7%.

First: Cc1c(F)cccc1CN1CCn2nc(CNC(=O)N(C)C)cc2C1
Second: Cc1ccc2c(n1)N(CCN(C)C)CCN(C(=O)c1ccoc1)C2
The cytotoxicity at 10 µM of the first is higher: -19.4% for the first, -74.4% for the second.

Compared with `Cc1c(CN2CCOCC2)c(O)n(CCO)c(=O)c1C#N`, `Cc1cccc(CN2CCOC3(COCCN(CCN(C)C)C3)C2)n1` (stereo not drawn) is lower in cytotoxicity at 10 µM: -2.78% for the first, -113% for the second.

Compared with `CCc1nc(C)cn1C(=O)Nc1ccccc1`, `Cn1cc(CN2CC(C(=O)Nc3ccccc3)C3(CCOCC3)C2)cn1` (stereo not drawn) is lower in cytotoxicity at 10 µM: 2.52% for the first, -1.96% for the second.

Going from `CC(C)Cc1cc(NC(=O)c2ccncc2)n(C)n1` to `Cc1cc(CN2CC[C@H]3C[C@H](C(=O)Nc4cccnc4C)O[C@@H]3C2)no1`, the cytotoxicity at 10 µM falls from -0.502% to -67%.

Going from `CCCc1n[nH]c(C2CN(C(=O)Cn3ccccc3=O)CCO2)n1` (stereo not drawn) to `CCSc1ncc(CN2C[C@@H]3CC[C@H]2CN(C2CCOCC2)C3)cn1`, the cytotoxicity at 10 µM falls from -1.33% to -6.38%.

Compound `COCCCNC(=O)NCc1ccc(C)cc1` has a cytotoxicity at 10 µM of 3.37%.
